From ChEMBL document CHEMBL4715793 (J Med Chem, 2016)
Activity calls are given as the source filed them. The rule behind the calls is not given here.

Key:
[1] = Antiviral activity against HCV subtype 2a J6/JFH/JC1 infected in human Huh7.5 cells assessed as reduction in viral RNA levels measured after 72 hrs by qRT-PCR analysis; settings: Hepatitis C virus, J6/JFH/JC1, Huh7.5, 72 h
[2] = Cytotoxicity against human Huh7.5 cells assessed as reduction in cell viability incubated for 72 hrs by MTT assay; type: cell-based
Method in brief: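 Huh7.5 cells seeded at 3 × 10^4/cm2, grown 24 h, then exposed to compound for 72 h. Viability read by MTT assay. CC50 by Reed & Muench method, mean ± SD from three independent experiments.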

[3] = Selectivity index, ratio of CC50 for cytotoxicity against human Huh7.5 cells assessed as reduction in cell viability incubated for 72 hrs by MTT assay to EC50 for antiviral activity against HCV genotype 2a J6/JFH/JC1 infected in human Huh7.5 cells assessed as reduction in viral RNA levels measured after 72 hrs by qRT-PCR analysis; type: toxicity, cell-based; settings: read-out: Ratio CC50/EC50
[4] = Inhibition of NS5A in HCV genotype 1b infected in HuH7.5Lcu-Neo cells assessed as reduction in viral replication by luciferase reporter gene assay; type: cell-based, Hepatitis C virus subtype 1b; settings: Hepatitis C virus
Hepatitis C virus [5] = assay: Antiviral activity against HCV subgenomic replicon harboring I377-3'del.S infected in human GS4.3 cells assessed as inhibition of viral replication at 6.25 to 25 uM after 72 hrs by qRT-PCR analysis; type: functional, organism-based; settings: Hepacivirus hominis, dose 6.25-25 µM
Method in brief: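 GS4.3 cells (Huh7 carrying HCV subgenomic replicon I377-3′del.S) seeded at 3 × 10^4/cm2, after 24 h treated with compound or solvent control. After 72 h intracellular RNA extracted and replicon RNA measured by qRT-PCR. Cytotoxicity checked by MTT at 72 h.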

Hepatitis C virus [6] = assay: Antiviral activity against HCV J6/JFH/JC1 harboring A156T mutant infected in human Huh7.5 cells assessed as inhibition of viral replication measured after 72 hrs by qRT-PCR analysis; type: functional, organism-based, Hepacivirus hominis; settings: J6/JFH/JC1, Huh7.5, 72 h
Hepatitis C virus [7] = assay: Antiviral activity against wild-type HCV J6/JFH/JC1 infected in human Huh7.5 cells assessed as inhibition of viral replication measured after 72 hrs by qRT-PCR analysis; type: functional, organism-based, Hepacivirus hominis; settings: J6/JFH/JC1, Huh7.5, 72 h
Method in brief: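 Huh7.5 cells seeded at 3 × 10^4/cm2 and incubated 24 h. Infected with wild-type HCVcc stock (45 IU/cell) with compound or solvent control added at the same time. After 72 h, intracellular RNA measured by one-step qRT-PCR and core protein by Western blot. EC50 by Reed & Muench method, mean ± SD from three independent experiments.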

Hepatitis C virus [8] = assay: Antiviral activity against HCV J6/JFH/JC1 harboring D168V mutant infected in human Huh7.5 cells assessed as inhibition of viral replication measured after 72 hrs by qRT-PCR analysis; type: functional, organism-based, Hepacivirus hominis; settings: J6/JFH/JC1, Huh7.5, 72 h
[9] = Resistance ratio of EC50 for antiviral activity against HCV J6/JFH/JC1 harboring D168V mutant infected in human Huh7.5 cells to EC50 for antiviral activity against wild-type HCV J6/JFH/JC1 infected in human Huh7.5 cells; type: functional
Hepatitis C virus [10] = assay: Antiviral activity against HCV J6/JFH/JC1 harboring S282T mutant infected in human Huh7.5 cells assessed as inhibition of viral replication measured after 72 hrs by qRT-PCR analysis; type: functional, organism-based, Hepacivirus hominis; settings: J6/JFH/JC1, Huh7.5, 72 h
[11] = biological target: T1, Chondroitin sulfate N-acetylgalactosaminyltransferase 1 (Homo sapiens) (UniProt Q8TDX6); assay: Destabilization of CSGalNacT-1 in human Huh7.5 cells assessed as down regulation of CSGalNacT-1 protein levels measured after 72 hrs by Western blot analysis; type: cell-based; settings: dose 0.2-25 µM
T1 sequence (whole entry): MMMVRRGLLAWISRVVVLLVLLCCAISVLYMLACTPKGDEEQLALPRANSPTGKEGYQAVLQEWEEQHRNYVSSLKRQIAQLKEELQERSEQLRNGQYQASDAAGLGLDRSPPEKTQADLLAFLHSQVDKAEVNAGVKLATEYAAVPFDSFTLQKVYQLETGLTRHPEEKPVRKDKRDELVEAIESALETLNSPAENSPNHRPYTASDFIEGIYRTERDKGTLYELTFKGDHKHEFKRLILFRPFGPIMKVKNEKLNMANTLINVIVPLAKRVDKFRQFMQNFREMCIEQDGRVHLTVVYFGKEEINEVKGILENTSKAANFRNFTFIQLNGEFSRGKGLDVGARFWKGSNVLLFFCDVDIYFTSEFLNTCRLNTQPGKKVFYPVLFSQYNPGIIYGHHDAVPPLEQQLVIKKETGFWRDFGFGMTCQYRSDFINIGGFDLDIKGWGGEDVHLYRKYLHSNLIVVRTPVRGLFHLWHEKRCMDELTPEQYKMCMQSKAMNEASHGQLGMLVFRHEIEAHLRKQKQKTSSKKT

| EC50 [1] [µM] | Compound | CC50 at 72 h [2] [µM] | selectivity ratio at 72 h [3] | further results |
| --- | --- | --- | --- | --- |
| 16.1 | COC(=O)c1c(CCc2ccccc2)cc(OC)c(CC=C(C)C)c1O | 122 | 8 |  |
| 0.33 | COc1cc(/C=C/c2ccc(O)cc2)c(C(=O)O)c(O)c1CC=C(C)C | 16.1 | 49 |  |
| 4.13 | CCOC(=O)c1c(/C=C/c2ccccc2)cc(OC)c(CC=C(C)C)c1O | 195 | 47 |  |
| 1.95 | COc1cc(/C=C/c2cccc(C)c2)c(C(=O)O)c(O)c1CC=C(C)C | 82.5 | 42 |  |
| 1.03 | COc1cc(/C=C/c2ccccc2Cl)c(C(=O)O)c(O)c1CC=C(C)C | 39.5 | 39 |  |
|  | C/C=C/C[C@@H](C)[C@@H](O)[C@H]1C(=O)N[C@@H](CC)C(=O)N(C)[C@H](C)C(=O)N(CC)[C@@H](C(C)C)C(=O)N[C@@H](C(C)C)C(=O)N(C)[C@@H](CC(C)C)C(=O)N[C@@H](C)C(=O)N[C@H](C)C(=O)N(C)[C@@H](CC(C)C)C(=O)N(C)[C@@H](CC(C)C)C(=O)N(C)[C@@H](C(C)C)C(=O)N1C [ALISPORIVIR] |  |  | EC50 [4]: 0.0158 µM |
| 6.54 | COc1cc(/C=C/c2ccc(C)cc2)c(C(=O)O)c(O)c1CC=C(C)C | 82.9 | 13 |  |
| 4.87 | COC(=O)c1c(/C=C/c2ccccc2)cc(OC)c(CC=C(C)C)c1O | > 200 | > 41 |  |
| 1.49 | COc1cc(/C=C/c2ccc(F)cc2)c(C(=O)O)c(O)c1CC=C(C)C | 69.2 | 46 |  |
| 1.7 | COc1cc(/C=C(\C)c2ccccc2)c(C(=O)O)c(O)c1CC=C(C)C | 76.8 | 45 |  |
| 5.92 | COc1cc(/C=C/c2ccccc2C)c(C(=O)O)c(O)c1CC=C(C)C | 55.3 | 9 |  |
| 2.89 | COC(=O)c1c(/C=C(\C)c2ccccc2)cc(OC)c(CC=C(C)C)c1O | 102 | 35 |  |
|  | COc1ccc2c(O[C@@H]3C[C@H]4C(=O)N[C@]5(C(=O)NS(=O)(=O)C6CC6)C[C@H]5/C=C\CCCCN(C)C(=O)[C@@H]4C3)cc(-c3nc(C(C)C)cs3)nc2c1C |  |  | EC50 (Hepatitis C virus [8]): 0.93 µM; Ratio EC50 [9]: 23.3; EC50 (Hepatitis C virus [7]): 40 nM |
|  | CC(C)OC(=O)[C@H](C)N[P@](=O)(OC[C@H]1O[C@@H](n2ccc(=O)[nH]c2=O)[C@](C)(F)[C@@H]1O)Oc1ccccc1 [SOFOSBUVIR] |  |  | EC50 (Hepatitis C virus [10]): 0.29 µM |
| 12 | COc1cc(/C=C/c2ccccc2)cc(O)c1CC=C(C)C | 21.4 | 1.8 |  |
| 1.68 | COc1cc(CCc2ccccc2)c(C(=O)O)c(O)c1CC=C(C)C [AMORFRUTIN A] | 59.4 | 35 |  |
|  | COC(=O)c1c(O)cc(OC)cc1/C=C/c1ccccc1 |  |  | Activity [11]: Dose-dependent effect |
|  | COC(=O)N[C@H](C(=O)N1CCC[C@H]1c1ncc(-c2ccc(-c3ccc(-c4cnc([C@@H]5CCCN5C(=O)[C@@H](NC(=O)OC)C(C)C)[nH]4)cc3)cc2)[nH]1)C(C)C |  |  | EC50 (Hepatitis C virus [7]): 0.0177 nM |
| 13.4 | COc1cc(/C=C/C=C/c2ccccc2)c(C(=O)O)c(O)c1CC=C(C)C | 96.9 | 7 |  |
| 3.7 | COc1cc(/C=C/c2cccs2)c(C(=O)O)c(O)c1CC=C(C)C | 83 | 22 |  |

| Compound | EC50 [1] [µM] | CC50 at 72 h [2] [µM] | selectivity ratio at 72 h [3] | further results |
| --- | --- | --- | --- | --- |
| CC/C=C/c1cc(OC)c(CC=C(C)C)c(O)c1C(=O)OC | 24.8 | 89.3 | 4 |  |
| CC/C=C/c1cc(OC)c(CC=C(C)C)c(O)c1C(=O)O | 1.02 | 72.9 | 71 |  |
| CCC[C@H](NC(=O)[C@@H]1[C@H]2CCC[C@H]2CN1C(=O)[C@@H](NC(=O)[C@@H](NC(=O)c1cnccn1)C1CCCCC1)C(C)(C)C)C(=O)C(=O)NC1CC1 | 0.008 | 44.9 | 5700 | Activity (Hepatitis C virus [5]): Active; EC50 (Hepatitis C virus [6]): 0.62 µM; EC50 (Hepatitis C virus [7]): 20 nM |
